One block for each compound: values may come before it. Calls of active or inactive are those of the source. The calls are words filed in the database; no cut-off is given here.
Columns and labels:
[1] = target: T1, Cyclin-dependent kinase 5 (Homo sapiens, UniProt Q00535); assay: Inhibition of CDK5 (unknown origin)
[2] = target: T2, Cyclin-dependent kinase 9 (Homo sapiens, UniProt P50750); assay: Inhibition of CDK9 (unknown origin)
[3] = target: T2, Cyclin-dependent kinase 9; assay: Binding affinity to CDK9 (unknown origin)
[4] = target: T1, Cyclin-dependent kinase 5; assay: Binding affinity to CDK5 (unknown origin)
[5] = target: T3, Protein cereblon/Cyclin-dependent kinase 9 (Homo sapiens, UniProt P50750+Q96SW2); assay: Protac activity at CDK9/CRBN in human HEK293 cells assessed as degradation of CDK9 at 0.01 to 10 uM incubated for 24 hrs by Western blot analysis; type: cell-based; details: dose 0.01-10 µM
Method in brief: (§1)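 HEK293 cells were treated with increasing concentrations (0.01–10 μM) for 24 hr. Lysates were analysed by western blot for CDK9 degradation.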
Target sequence in this assay (P50750 whole entry, looked up): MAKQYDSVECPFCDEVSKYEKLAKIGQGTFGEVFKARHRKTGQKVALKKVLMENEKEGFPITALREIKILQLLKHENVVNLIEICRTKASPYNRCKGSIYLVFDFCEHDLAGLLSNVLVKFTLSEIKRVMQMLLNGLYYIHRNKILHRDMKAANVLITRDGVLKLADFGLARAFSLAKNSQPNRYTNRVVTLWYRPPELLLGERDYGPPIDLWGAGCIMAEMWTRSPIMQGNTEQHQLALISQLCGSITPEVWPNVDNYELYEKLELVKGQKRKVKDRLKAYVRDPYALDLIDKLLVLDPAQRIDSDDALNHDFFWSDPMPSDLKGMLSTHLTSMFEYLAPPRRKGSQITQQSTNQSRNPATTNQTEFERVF
Target sequence in this assay (Q96SW2 whole entry, looked up): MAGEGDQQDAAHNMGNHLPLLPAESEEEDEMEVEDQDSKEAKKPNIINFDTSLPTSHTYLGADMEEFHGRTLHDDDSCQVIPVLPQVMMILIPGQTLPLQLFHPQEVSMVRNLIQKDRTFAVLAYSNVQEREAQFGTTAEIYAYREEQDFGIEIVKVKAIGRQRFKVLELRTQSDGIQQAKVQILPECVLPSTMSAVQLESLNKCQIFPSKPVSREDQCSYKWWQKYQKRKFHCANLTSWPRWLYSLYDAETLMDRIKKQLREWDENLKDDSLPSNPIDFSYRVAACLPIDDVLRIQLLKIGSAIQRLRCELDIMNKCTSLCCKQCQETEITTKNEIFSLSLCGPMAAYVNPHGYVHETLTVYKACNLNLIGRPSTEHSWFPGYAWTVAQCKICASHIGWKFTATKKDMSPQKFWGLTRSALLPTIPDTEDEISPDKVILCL

[6] = target: T3, Protein cereblon/Cyclin-dependent kinase 9; assay: Protac activity at CDK9/CRBN in human HEK293 cells assessed as degradation of CDK9 incubated for 24 hrs by Western blot analysis; type: cell-based; method in brief: as §1
Target sequence in this assay (P50750 whole entry): as the sequence (P50750 whole entry, looked up) above
Target sequence in this assay (Q96SW2 whole entry): as the sequence (Q96SW2 whole entry, looked up) above

[7] = target: Cyclin-dependent kinase 7 (Homo sapiens) (UniProt P50613); assay: Inhibition of CDK7 in human HEK293 cells assessed as reduction in CDK7 level at 10 uM incubated for 24 hrs by Western blot analysis; type: cell-based
Method in brief: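 HEK293 cells were treated at indicated concentrations for 24 h. Lysates were analysed by western blot and probed for CDK family members, including CDK7 and CDK9.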

T2 sequence (P50750 whole entry): as the sequence (P50750 whole entry, looked up) above
T1 sequence (Q00535 whole entry): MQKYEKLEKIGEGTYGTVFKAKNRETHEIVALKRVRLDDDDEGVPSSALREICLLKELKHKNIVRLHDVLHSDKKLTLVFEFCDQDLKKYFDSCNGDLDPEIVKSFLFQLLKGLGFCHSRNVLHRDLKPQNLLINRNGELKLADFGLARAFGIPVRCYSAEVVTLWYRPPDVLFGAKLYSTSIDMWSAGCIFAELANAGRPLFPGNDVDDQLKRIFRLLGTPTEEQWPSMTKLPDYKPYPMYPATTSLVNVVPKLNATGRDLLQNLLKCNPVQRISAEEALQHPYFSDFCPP
Sequence of Cyclin-dependent kinase 7 (Homo sapiens) (P50613 whole entry): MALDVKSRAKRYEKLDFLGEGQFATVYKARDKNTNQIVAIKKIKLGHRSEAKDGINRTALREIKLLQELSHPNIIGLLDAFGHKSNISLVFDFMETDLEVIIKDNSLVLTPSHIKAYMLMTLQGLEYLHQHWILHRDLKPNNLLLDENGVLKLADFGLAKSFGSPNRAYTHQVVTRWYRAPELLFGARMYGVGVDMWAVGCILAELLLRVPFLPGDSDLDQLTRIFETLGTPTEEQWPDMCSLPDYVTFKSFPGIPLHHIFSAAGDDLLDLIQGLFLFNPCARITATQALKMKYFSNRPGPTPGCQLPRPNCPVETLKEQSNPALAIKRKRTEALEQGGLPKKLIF

IC50 [1]: 0.032 µM | IC50 [2]: 1.08 µM | Kd [3]: 1.06 µM | Kd [4]: 0.23 µM
Compound: COc1ccc(CC(=O)Nc2cc(C3CCC3)[nH]n2)cc1

Activity [5]: inactive
Compound: O=C(COc1ccc(CC(=O)Nc2cc(C3CCC3)[nH]n2)cc1)NCCCOCCOCCOCCCNc1cccc2c1C(=O)N(C1CCC(=O)NC1=O)C2=O (centres undefined)

Activity [5]: inactive
Compound: O=C(CCCOc1ccc(CC(=O)Nc2cc(C3CCC3)[nH]n2)cc1)NCCCOCCOCCOCCCNc1cccc2c1C(=O)N(C1CCC(=O)NC1=O)C2=O (centres undefined)

DC50 [6]: 1 µM
Compound: O=C(COc1ccc(CC(=O)Nc2cc(C3CCC3)[nH]n2)cc1)NCCCCCCCCNc1cccc2c1C(=O)N(C1CCC(=O)NC1=O)C2=O (centres undefined)

Activity [7]: inactive
Compound: CN1CC[C@H](c2c(O)cc(O)c3c(=O)cc(-c4ccccc4Cl)oc23)[C@H](O)C1

Activity [5]: inactive
Compound: O=C(COCCOCCOCCOc1ccc(CC(=O)Nc2cc(C3CCC3)[nH]n2)cc1)NCCCCNc1cccc2c1C(=O)N(C1CCC(=O)NC1=O)C2=O (centres undefined)

From ChEMBL document CHEMBL4819106, “Aminopyrazole based CDK9 PROTAC sensitizes pancreatic cancer cells to venetoclax” (Bioorg Med Chem Lett, 2021)
